Experimental data reported in ChEMBL document CHEMBL1129445 (J Med Chem, 1996).
pIC50: −log10 of the molar value.

Key:
[1] = target: T1, Inosine-5'-monophosphate dehydrogenase 2 (Homo sapiens, UniProt P12268); test: Inhibition of human recombinant inosine monophosphate dehydrogenase type II.
Outline: (§1)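 Reactions are run either at pH 7.4 (0.1 M K phosphate, 0.5 M KCl, 3 mM EDTA, 10 μg/mL BSA) or at pH 8.0 (0.1 M Tris-HCl, 0.1 M KCl, 3 mM EDTA, 100 μg/mL BSA). DMSO ≤10%, compounds tested up to 100 μM. IC50 from fit of fractional activity = V0/[(I/IC50)^n + 1].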

[2] = target: T1, Inosine-5'-monophosphate dehydrogenase 2; test: Inhibition of human recombinant type II Inosine Monophosphate Dehydrogenase. at pH 8.0
Outline: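 Recombinant human type II IMPDH (12.5-25 pmol) in 0.1 M Tris-HCl pH 8.0, 0.1 M KCl, 3 mM EDTA, 100 μg/mL BSA. […] IC50 fitted with a Hill equation, fractional activity = V0/[(I/IC50)^n + 1].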

Homo sapiens [3] = organism: Homo sapiens; test: Inhibition of human Lymphocyte proliferation. The IC50 values were determined by interpolation using cubic spline determination.; format: functional
Outline: (§2)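 Human PBMC are isolated on Ficoll from heparinized blood and plated at 2 × 10^5 cells/well in RPMI-1640 with 5% FCS. Cells are stimulated with PHA (10 μg/mL final) and given compound at time 0, at 4-6 concentrations between 0.001 and 20 μM (tested to 10 μM). Cultures run in quadruplicate for 72 h at 37 °C, 7% CO2, with [3H]thymidine (0.5 μCi/well) for the last 6 h. IC50 by cubic-spline interpolation of the means.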

Homo sapiens [4] = organism: Homo sapiens; test: Inhibition of human Lymphocyte proliferation. The IC50 values were determined by interpolation using the cubic spline determination at 10 uM; format: functional; outline: as §2
[5] = target: T1, Inosine-5'-monophosphate dehydrogenase 2; test: Inhibition of human recombinant type II Inosine Monophosphate Dehydrogenase at 100 uM; outline: as §1
Mus musculus [6] = test: Tested for the inhibition of murine PFC response at 50 mg/kg dose; format: functional
[7] = target: T1, Inosine-5'-monophosphate dehydrogenase 2; test: Compound was tested for inhibition of human recombinant type II Inosine Monophosphate Dehydrogenase. (tested to 100 and 10 uM conc); outline: as §1
Mus musculus [8] = test: % inhibition of Murine plaque forming cells response was measured in Mice at 6.25 mg/kg dose; format: functional
Mus musculus [9] = test: % inhibition of Murine plaque forming cells response was measured in Mice at 12.5 mg/kg dose; format: functional
Mus musculus [10] = organism: Mus musculus; test: Effective dose was measured in mice as concentration required to inhibit 50% inhibition of Murine PFC response; format: functional
Outline: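 Jerne plaque assay in female C3H or CD-1 mice immunized ip with SRBC on day 0, with oral daily dosing over the next 4 days. Splenic PFC per 10^6 WBC counted on day 4. ED50 read graphically from the dose-inhibition data.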

Mus musculus [11] = test: % inhibition of Murine plaque forming cells response was measured in Mice at 25 mg/kg dose; format: functional
Mus musculus [12] = test: Tested for the inhibition of murine PFC response at 25 mg/kg dose; format: functional
Mus musculus [13] = test: Tested for the inhibition of murine PFC response at 6.25 mg/kg dose; format: functional
Mus musculus [14] = test: Tested for the inhibition of murine PFC response at 12.5 mg/kg dose; format: functional
[15] = Compound was tested for inhibition of human Lymphocyte proliferation. The IC50 values were determined by interpolation using the cubic spline determination.; format: functional; outline: as §2
Mus musculus [16] = test: Tested for the inhibition of murine PFC response at 100 mg/kg dose; format: functional

Structure (SMILES) | pIC50 [1] | pIC50 (Homo sapiens [3]) | other results
COc1c(C/C=C(\C)CCC(=O)O)cc(C#N)c(C)c1C | 5.80 |  | 
COc1c(C#N)c2c(c(O)c1C/C=C(\C)CCC(=O)O)C(=O)OC2 |  | < 5.00 | pIC50 [2]: < 4.00
COc1c(C)c(C)c([N+](=O)[O-])c(Cl)c1C/C=C(\C)CCC(=O)O |  |  | pIC50 (Homo sapiens [4]): < 5.00; pIC50 [5]: 5.74
COc1cc2c(c(O)c1C/C=C(\C)CCC(=O)O)C(=O)OC2 |  |  | pIC50 [2]: 6.29
COc1cc(C/C=C(\C)CCC(=O)O)c(OC)c(C)c1C | 4.30 |  | 
C/C(=C\Cc1c(C)c(C)c2c(c1O)C(=O)OC2)CCC(=O)O |  | 6.60 | pIC50 [2]: 7.73; inhibition in vivo at 50 mg/kg (Mus musculus [6]): 45%
COc1c(C/C=C(\C)CCC(=O)O)cc(SC)c(C)c1C |  |  | pIC50 (Homo sapiens [4]): < 5.00; pIC50 [5]: 4.28
C/C(=C\Cc1c(O)cc(C)c(C)c1C)CCC(=O)O |  |  | pIC50 [7]: < 4.00
COc1c(C)c(C)cc(Cl)c1C/C=C(\C)CCC(=O)O |  |  | pIC50 (Homo sapiens [4]): < 5.00; pIC50 [5]: 4.73
COc1c(C/C=C(\C)CCC(=O)O)cc(O)c(C)c1C |  |  | pIC50 [5]: < 4.00
COc1c(C)c2c(c(O)c1C/C=C(\C)CCC(=O)O)C(=O)OC2 [MYCOPHENOLIC ACID] |  | 7.24 | inhibition in vivo at 25 mg/kg (Mus musculus [12]): 36%; inhibition in vivo at 6.25 mg/kg (Mus musculus [13]): 16%; inhibition in vivo at 12.5 mg/kg (Mus musculus [14]): 20%; inhibition in vivo at 50 mg/kg (Mus musculus [6]): 81%; ED50 (Mus musculus [10]): 33 mg/kg
COc1c(C)c2c(c(O)c1C/C=C(\C)CCC(=O)O)C(=O)OCC2 |  | 5.07 | pIC50 [2]: 6.19
C/C(=C\Cc1c(C)c(C)c(C)c(Br)c1N)CCC(=O)O | 6.12 |  | 
COc1c(C)c2c(c(O)c1C/C=C(\C)CCC(=O)O)C(=O)NC2 |  | 5.82 | pIC50 [2]: 6.61
COc1c(C/C=C(\C)CCC(=O)O)cc(Br)c(C)c1C |  |  | pIC50 (Homo sapiens [4]): < 5.00; pIC50 [5]: 6.10
C/C(=C\Cc1c(C)c(C)c(C)c([N+](=O)[O-])c1O)CCC(=O)O | 6.54 | 5.49 | 
COc1c(C)c(C)c(OC)c(C/C=C(\C)CCC(=O)O)c1O | 4.92 |  | 
COc1c(C)c(C)c(C)c(O)c1C/C=C(\C)CCC(=O)O | 6.02 | 5.43 | 
COc1c(C)c2c(c(O)c1C/C=C(\C)CCC(=O)O)C(=O)N(C)C2 |  |  | pIC50 [2]: < 4.00; pIC50 [15]: < 5.00
COc1c(C/C=C(\C)CCC(=O)O)cc([N+](=O)[O-])c(C)c1C | 5.91 | 5.02 | 
COc1c(C)c(C)c(Cl)c(F)c1C/C=C(\C)CCC(=O)O | 6.36 | 5.12 | inhibition in vivo at 100 mg/kg (Mus musculus [16]): 0%
C/C(=C\Cc1c(N)cc(C)c(C)c1C)CCC(=O)O | 4.04 |  | 
COc1c(C/C=C(\C)CCC(=O)O)cc(S(C)=O)c(C)c1C (stereo unspecified) |  |  | pIC50 (Homo sapiens [4]): < 5.00; pIC50 [5]: < 4.00

Further lines, with some results ahead:

pIC50 [1] | Structure (SMILES) | pIC50 (Homo sapiens [3]) | other results
7.29 | C/C(=C\Cc1c(O)c2c(c(C)c1C1CC1)COC2=O)CCC(=O)O | 6.47 | 
6.92 | COc1c(C)c2c(c(O)c1C/C=C(\C)CCC(=O)O)C(=O)SC2 | 5.77 | 
8.07 | C=Cc1c(C)c2c(c(O)c1C/C=C(\C)CCC(=O)O)C(=O)OC2 | 7.03 | 
6.33 | COc1c(C)c(C)c([N+](=O)[O-])c(N)c1C/C=C(\C)CCC(=O)O | 5.55 | 
7.90 | CCc1c(C)c2c(c(O)c1C/C=C(\C)CCC(=O)O)C(=O)OC2 | 7.24 | inhibition in vivo at 6.25 mg/kg (Mus musculus [8]): 25%; inhibition in vivo at 12.5 mg/kg (Mus musculus [9]): 73%; ED50 (Mus musculus [10]): 9 mg/kg; inhibition in vivo at 25 mg/kg (Mus musculus [11]): 93%
6.27 | COc1c(C/C=C(\C)CCC(=O)O)cc(Cl)c(C)c1C | 5.17 | 
6.21 | C/C(=C\Cc1c(C)c(C)c(C)c(Br)c1O)CCC(=O)O | 5.78 | 
7.06 | C/C(=C\Cc1c(O)c(C)c2c(c1O)C(=O)OC2)CCC(=O)O | < 5.00 | 
6.64 | C/C(=C\Cc1c(O)c2c(c(C)c1C(N)=O)COC2=O)CCC(=O)O | < 5.00 | 
